This is an account of results in ChEMBL document CHEMBL2401730, “The macrocyclic peptide natural product CJ-15,208 is orally active and prevents reinstatement of extinguished cocaine-seeking behavior” (J Nat Prod, 2013).

Data set [1] has as its system Mus musculus. As to the kind of experiment: Antinociceptive activity in C57BL/6J mouse at 60 mg/kg, po after 140 mins by warm water tail withdrawal assay. Type of data set: functional, organism-based. The arrangement: dose 60 mg/kg. The procedure, abridged: (§1)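 Adult male C57BL/6J mice (20-25 g); baseline tail-withdrawal latency in 55 °C water measured, then oral dosing in 1:1:8 ethanol/Tween 80/0.9% saline vehicle. Latency re-measured repeatedly over time, 15 s cut-off. %antinociception = 100×(test−control)/(15−control). ED50 with 95% CI; 7-24 mice/group; repeated-measures ANOVA at 10 min intervals for hour 1 and hour 2.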

For data set [2], the system named is Mus musculus. As to the kind of experiment: Antinociceptive activity in C57BL/6J mouse at 0.3 mg/kg, po after 60 mins by warm water tail withdrawal assay. It counts as functional, organism-based. The arrangement: dose 0.3 mg/kg. The procedure, abridged:
as §1

The test system of data set [3] is Mus musculus. As to the kind of experiment: Antagonist activity at kappa opioid receptor in po dosed C57BL/6J mouse assessed as inhibition of ip dosed U50,488-induced antinociception effect incubated for 3 hrs prior to testing by warm water tail withdrawal assay.
The subject of data set [4] is Mus musculus. As to the kind of experiment: Antagonist activity at kappa opioid receptor in po dosed C57BL/6J mouse assessed as inhibition of icv dosed U50,488-induced antinociception effect incubated for 3 hrs prior to testing by warm water tail withdrawal assay. Type of data set: functional, organism-based. The essentials: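 Male C57BL/6J mice (20-25 g) given test agent orally in 1:1:8 ethanol/Tween 80/saline; 3 h later U50,488 given ip (10 mg/kg, in saline) or icv (30 nmol), with tail-withdrawal testing in 55 °C water 40 or 20 min afterwards, respectively. 15 s cut-off; % antinociception calculated from baseline latency. 8 mice/group; one-way ANOVA with Tukey HSD.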

The test system of data set [5] is Mus musculus. As to the kind of experiment: Neurotoxicity in C57BL/6J mouse assessed as sedative effect at 10 to 60 mg/kg, po after 60 mins by rotarod test. Type of data set: toxicity, organism-based. The settings on record: in vivo, 1 h. Also noted: dose 10-60 mg/kg, route oral. The essentials: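 Seven habituation trials, with the last used as baseline. Male C57BL/6J mice then received oral vehicle (1:1:8) or 10 or 60 mg/kg; the U50,488 comparator was given 10 mg/kg ip. Accelerating rotorod (0-20 rpm, 180 s maximum) over 60 min. Latency to fall expressed as % change from baseline; 7-8 mice/group; two-way ANOVA.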
Background: The rotarod test checks motor coordination on a turning rod.

Data set [6] relates to Mus musculus. The data set can be described thus: Prevention of cocaine-induced reinstatement of extinguished cocaine seeking behavior in C57BL/6J mouse at 30 to 60 mg/kg, po qd for 2 days followed by additional cycle of cocaine place conditioning at 30 mins post last dose measured on day 3. It counts as functional, organism-based. The essentials: (§2)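 Counterbalanced CPP: four days of saline (30 min confinement), then cocaine 10 mg/kg sc 4 h later in the opposite compartment. Extinction followed over 3 weeks of twice-weekly tests. Oral 1:1:8 vehicle or 30/60 mg/kg given days 28-29, then either forced swim 3 h later or cocaine conditioning 30 min after day-29 dose. Place preference tested day 30 over 30 min; 12-16 mice/group; ANOVA/Tukey HSD.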

Data set [7] relates to Mus musculus. The data set can be described thus: Prevention of stress-induced reinstatement of extinguished cocaine seeking behavior in C57BL/6J mouse at 60 mg/kg, po qd for 2 days measured 3 hrs post last dose by forced swim test. It counts as functional, organism-based. The arrangement: dose 60 mg/kg. The essentials:
as §2

Data set [8] concerns Mus musculus. As to the kind of experiment: Antinociceptive activity in C57BL/6J mouse at 1 to 30 mg/kg, po after 120 mins by warm water tail withdrawal assay. It counts as functional, organism-based. The essentials: as §1
Data set [9] has as its system Mus musculus. The data set can be described thus: Antinociceptive activity in C57BL/6J mouse at 1 to 60 mg/kg, po after 60 mins by warm water tail withdrawal assay. It counts as functional, organism-based. The procedure, abridged:
as §1

Data set [10] concerns Mus musculus. As to the kind of experiment: Antinociceptive activity in po dosed C57BL/6J mouse after 40 mins by warm water tail withdrawal assay. It counts as functional. The essentials:
as §1

The test system of data set [11] is Mus musculus. As to the kind of experiment: Prevention of stress-induced reinstatement of extinguished cocaine cocaine seeking behavior in C57BL/6J mouse at 30 mg/kg, po qd for 2 days measured 3 hrs post last dose by forced swim test. Type of data set: functional, organism-based. The arrangement: dose 30 mg/kg. The procedure, abridged: as §2

The source made the active and inactive calls. Where a SMILES comes first, the peptide text is derived from it. [ ]: non-standard residue; d: D form.

For the molecule `O=C1N[C@@H](Cc2ccccc2)C(=O)N2CCC[C@@H]2C(=O)N[C@@H](Cc2ccccc2)C(=O)N[C@H]1Cc1c[nH]c2ccccc12` (cyclo(FWF[dP])), the outcome in the data set with Mus musculus [1], with Mus musculus [6], in the data set with Mus musculus [7] and in the data set on Mus musculus [9] was Active. Moreover, the outcome with Mus musculus [2], with Mus musculus [8] and in the data set on Mus musculus [11] was inactive. In addition, the inhibition result with Mus musculus [3] and with Mus musculus [4] was “Dose-dependent effect” throughout. In the data set on Mus musculus [5], the Activity entry is “Non-toxic”. The 50% effect level with Mus musculus [10] (ED50) was put at a dose of 3.49 mg/kg.
